The list is not random: actives were taken first. Their share in the collection is about 2.6%.
SENP1 inh = blocks the human SENP1 SUMO protease catalytic domain; Q9P0U3; recombinant SENP1 catalytic domain, CyPet-SUMO1-YPet FRET cleavage; inhibition, % at 10 µM; actives 0.21% (n = 360,000);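 active means inhibition at least 30% at 10 µM, raw YFP signal under a set limit, fluorescence ratio 0.5 to 1.5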
Target sequence (Q9P0U3 419-644 limits assumed): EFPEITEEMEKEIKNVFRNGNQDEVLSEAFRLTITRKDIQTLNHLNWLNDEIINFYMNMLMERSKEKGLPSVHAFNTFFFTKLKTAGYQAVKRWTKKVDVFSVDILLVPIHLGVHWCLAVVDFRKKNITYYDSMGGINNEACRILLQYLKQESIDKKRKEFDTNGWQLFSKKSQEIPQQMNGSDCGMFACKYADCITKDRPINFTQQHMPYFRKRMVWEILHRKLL
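Assay system: hSENP1 catalytic domain, recombinant. Amount: SENP1 enzyme, 20 pM final. Schedule: 50 min reaction, RT, dark. Technique: FRET, CFP and YFP emission. Control set: no-enzyme wells low, DMSO-plus-enzyme wells high control.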
SENP7 block = inhibitors of human SENP7 protease; Q9BQF6; recombinant SENP7, Z-RLRGG-aminoluciferin luminescence, 40 min; inhibition, % at 5 µM; actives 1.5% (n = 330,000); AID 434973;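 active means inhibition above about 50% at the single test dose, limit read from the data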
SENP8 block-1 = SENP8 protease inhibition; actives 1.2% (n = 330,000); Q96LD8; inhibition, % at 10 µM; purified SENP8, Z-RLRGG-aminoluciferin cleavage, luminescence; in the data active means inhibition above about 50%
Target sequence (Q96LD8 whole entry, looked up): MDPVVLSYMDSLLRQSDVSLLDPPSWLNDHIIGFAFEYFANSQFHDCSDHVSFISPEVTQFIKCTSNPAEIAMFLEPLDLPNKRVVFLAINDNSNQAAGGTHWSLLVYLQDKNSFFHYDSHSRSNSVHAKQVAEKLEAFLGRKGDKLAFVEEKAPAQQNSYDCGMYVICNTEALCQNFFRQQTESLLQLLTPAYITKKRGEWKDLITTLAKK
Platelet DG rel = platelet dense granule release activity | human platelet-rich plasma, SFLLRN dense granule ATP release, luminescence | inhibition, %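 (compounds screened at 7.5 µM in platelet-rich plasma)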 | actives 0.22% (n = 300,000) | AID 1663;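 active means mean replicate score, as percent of positive control, at or above 50; inconclusive means mean below 50 but at least one replicate at or above 50; inactive means mean and every replicate below 50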
SENP8 block-2 = SENP8 (human) protease inhibition; recombinant SENP8, Nedd8 substrate fluorescence; AID 602440; inhibition, % at 20 µM; actives 0.64% (n = 360,000); in the data active means inhibition mostly above about 40%, no sharp cut-off; inactive means mostly below about 27%
SENP6 block = SENP6 protease inhibition; Q9GZR1; inhibition, % at 10 µM; AID 2599; Recombinant SENP6 catalytic domain, aminoluciferin luminescence; actives 1.8% (n = 330,000);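 active means inhibition above about 50% at the single tested dose, limit read from the data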
SENP8 inh conf = confirmation of human SENP8 protease inhibitors; purified SENP8, Nedd8-AMC/pro-Nedd8 cleavage fluorescence, 30 min; actives 15% (n = 1,400); inhibition, % at 25 µM; AID 624319; shares compounds with SENP8 block-2; in the data active means inhibition mostly above about 39%, no sharp cut-off; inactive means mostly below about 34%
Each line names hits and unclear results; the compound was inactive in the other large screens (follow-up assays come after a bar, where shown).

COc1cc(OC)cc(C(=O)Nc2cccc3cccnc23)c1	none
CNC(=S)n1cnc(N)n1	none
NC(=O)c1ccc(N=C2C(=O)Nc3ccc([N+](=O)[O-])cc32)cc1	SENP8 block-2 85.5 | SENP8 inh conf 100.0
Cc1ccc(C(=O)n2c(=S)nc3ccccn32)cc1	none (no result: SENP1 inh, SENP7 block, SENP8 block-1, SENP8 block-2, SENP6 block)
CN1CCN(Cc2oc(CO)cc(=O)c2O)CC1	none
COC(=O)c1cc(=O)nc(NN=C2c3ccccc3-c3ccccc32)s1	SENP8 block-2 38 (no result: SENP7 block, SENP8 block-1, Platelet DG rel, SENP6 block) | SENP8 inh conf inactive
O=C(NC1CCCCC1)C(c1ccnc2ccccc12)N1CCc2ccccc2C1 (stereo not given)	SENP8 block-2 51 (no result: SENP7 block, SENP8 block-1, Platelet DG rel, SENP6 block) | SENP8 inh conf 91
COc1ccccc1CNc1ncccc1[N+](=O)[O-]	none
Cc1cc(N/N=C/c2cccc(Br)c2)nc2ccccc12	none
CCOC(=O)c1c(N)sc2c1CCSC2	none
O=C(NNC(=O)c1cccs1)c1ccc(Br)o1	none (no result: SENP7 block, SENP8 block-1, Platelet DG rel, SENP6 block)
NNc1nnc2c3cc(F)ccc3n(CCc3ccccc3)c2n1	SENP8 block-2 51.6 | SENP8 inh conf inactive
c1ccc(Sc2ccccn2)cc1	SENP8 block-2 40 | SENP8 inh conf inactive
Cc1ccc(N2C(=O)c3ccc(N)cc3C2=O)cc1	none
O=C(NCc1ccc2c(c1)OCO2)C(c1ccco1)N(C(=O)c1csnn1)c1ccccc1 (stereo not given)	SENP8 block-2 40.6 | SENP8 inh conf inactive
O=C(Nc1c(C(=O)Nc2cccc(F)c2)oc2ccccc12)c1ccc2c(c1)OCO2	none
CN1C2=CC=CC=CC2=[N+](C)C12C=CC(=[N+]([O-])[O-])C=C2[N+](=O)[O-] (stereo not given)	SENP8 block-2 53.4 | SENP8 inh conf inactive
COc1cc(NC(=O)c2ccc([N+](=O)[O-])o2)ccc1NC(=O)c1ccco1	SENP8 block-2 44 | SENP8 inh conf inactive
COc1ccc(OC)c(Nc2ncnc3sccc23)c1	none
Cc1nn(Cc2ccc(Cl)cc2Cl)c(C)c1NC(=O)Cn1nc([N+](=O)[O-])c(Cl)c1C	SENP8 block-2 54 | SENP8 inh conf inactive
O=C(Nc1ccc2c(c1)OCO2)c1nn(-c2ccccc2)c(=O)c2ccccc12	none
COc1ccc(C(C[N+](=O)[O-])c2c(-c3ccccc3)cc3ccccn23)cc1 (stereo not given)	none
COc1ccc(CNC(=O)C(c2ccco2)N(Cc2ccccc2)C(=O)Cc2cccs2)cc1 (stereo not given)	none
CCCCCN(C(=O)COC(=O)COc1c(C)cc(C)cc1C)c1c(N)n(CCCC)c(=O)[nH]c1=O	none
COc1ccc(NC(=O)CN(C)C(=O)CSCC(=O)Nc2ccc(C)cc2)cc1	SENP8 block-2 53 | SENP8 inh conf inactive
Cc1cc(NC(=O)COC(=O)C2CCN(C(=O)c3ccc(Cl)cc3)CC2)no1	none
NNC(=O)c1ccc2nc(-c3ccc(Br)cc3)cn2c1	none
CCc1ccc(/C=N/NC(=O)c2nnn(-c3nonc3N)c2C(C)C)cc1	none
CN1C(=O)/C(=C2\SC(N3CCCCCC3)=NC2=O)c2ccccc21	none
Cc1ccccc1[C@@]1(C)ON(c2ccccc2C(F)(F)F)C1=O	none (no result: Platelet DG rel)
CCN(N=O)c1ccc(C=C2C=Cc3ccccc32)cc1	SENP8 block-2 68.8 (no result: SENP7 block, SENP8 block-1, Platelet DG rel, SENP6 block) | SENP8 inh conf inactive
CCOC(=O)c1coc(CNC(=O)c2c(C)oc3c2CCCC3)c1	none
CCOC(=O)N1CCN(C(=O)c2ccc3c(c2)sc2nc(-c4ccc(OC)cc4)cn23)CC1	none
Cc1nc(-c2ccc(O)c(O)c2)cs1	none
O=C(c1ccccc1C(=O)N1CCN(c2ccccc2)CC1)N1CCN(c2ccccc2)CC1	SENP8 block-2 49 | SENP8 inh conf inactive
O=C(CN1CCN(C(=O)N2CCOCC2)CC1)Nc1ccc(Br)cc1	SENP8 block-2 41 | SENP8 inh conf inactive
O=C(NCC(=O)N(CC1CCCO1)C(C(=O)NC1CCCC1)c1cccnc1)c1ccco1 (stereo not given)	SENP8 block-2 42 | SENP8 inh conf inactive
O=[N+]([O-])c1cc(-c2cnc3ccccc3n2)ccc1Oc1ccc(Cl)cc1	none
Cc1ccc(S(=O)(=O)NC2CCCC2)cc1C	none (no result: Platelet DG rel)
CC(=O)c1cccc(NC(=O)COC(=O)c2ccc3c(c2)OCCO3)c1	SENP8 block-2 42 | SENP8 inh conf inactive
CCOc1ccc(N2Nc3n[nH]c(N)c3N2)cc1	SENP8 block-2 49 | SENP8 inh conf inactive
CC(/C=C/C(=O)c1ccc(C)cc1)=C\c1ccccc1	SENP8 block-2 46 | SENP8 inh conf inactive
COc1ccc(NCc2nnc(SCC(=O)N3CCCc4ccccc43)n2C)cc1	SENP8 block-2 60 | SENP8 inh conf inactive
Nc1ccc(O)c([N+](=O)[O-])c1	none (no result: Platelet DG rel)
Cc1ccc(S(=O)(=O)N2CCN(C(=O)N3CCCCC3)CC2)c(C)c1	none (no result: SENP7 block, SENP8 block-1, Platelet DG rel, SENP6 block)
CN1CCN(Cc2nc3ccccc3c(=O)n2Cc2nc(-c3ccc([N+](=O)[O-])cc3)cs2)CC1	SENP8 block-2 46.9 | SENP8 inh conf inactive
Cc1ccc(NC(=S)NNC(=O)CCn2cc(C)cn2)cc1	none
CC(=O)C1=C(C)OC2(O)c3ccccc3C(=O)C12O (stereo not given)	SENP8 block-2 88 | SENP8 inh conf 95
CCOc1ccc(C=NNc2ccc(S(=O)(=O)Nc3ccccc3C(=O)O)cc2[N+](=O)[O-])cc1	SENP8 block-2 49.3 (no result: Platelet DG rel) | SENP8 inh conf inactive
CC(=O)c1cccc(NC(=O)c2cc3ccccn3n2)c1	none
Cc1ccc(S(=O)(=O)N2C[C@H]3N(C(=O)OC(C)C)N(C(=O)OC(C)C)C[C@H](OC(=O)NCc4ccco4)[C@@]3(O)C2)cc1	none (no result: SENP7 block, SENP8 block-1, Platelet DG rel, SENP6 block)
COc1ccc(N2Nc3n[nH]c(N)c3N2)cc1	SENP8 block-2 51 | SENP8 inh conf inactive
Cc1cccc(NS(=O)(=O)c2cc(C(=O)OCC(=O)Nc3cc(C)on3)ccc2C)c1	SENP8 block-2 41.2 | SENP8 inh conf inactive
Cc1ccc(C(=O)NC2CCc3ccccc3C2=O)cc1 (stereo not given)	none
Cc1ccc(-c2nnc(-c3ccncc3)n2-c2ccc(C)cc2)cc1	SENP8 block-2 62 | SENP8 inh conf inactive
O=C1CC(N2CCOCC2)=NN1c1ccc([N+](=O)[O-])cc1	SENP8 block-2 76.3 | SENP8 inh conf 45.9
CC(C)Cc1csc(=S)[nH]1	none (no result: SENP7 block, SENP8 block-1, Platelet DG rel, SENP6 block)
CC(=O)OCCCNc1cc(Sc2nc3ccccc3s2)c2nonc2c1[N+](=O)[O-]	SENP7 block 80.7, SENP8 block-1 91.7, SENP8 block-2 59.5, SENP6 block 83.8 | SENP8 inh conf inactive
